pIC50: −log10 of the molar value. Activity calls are given as the source filed them. The rule behind the calls is not given here.
What was measured:
Nakaseomyces glabratus = test: Inhibition of ergosterol biosynthesis in Candida glabrata DSM 11226 at 0.2 to 0.5 times MIC after 48 hrs by GC-MS analysis; type: functional, organism-based
Procedure, shortened: (§1)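 Whole-cell sterol-pattern assay analogous to the cholesterol one, run on S. cerevisiae, Yarrowia lipolytica and Candida glabrata; accumulation of precursor sterols and cellular ergosterol content followed.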

[1] = molecular target: T1, Lanosterol synthase (Homo sapiens) (UniProt P48449); test: Inhibition of OSC in human HL60 cells assessed as accumulation of 2,3-oxidosqualene by GC-MS method; type: cell-based; details: HL-60
T1 sequence (whole entry): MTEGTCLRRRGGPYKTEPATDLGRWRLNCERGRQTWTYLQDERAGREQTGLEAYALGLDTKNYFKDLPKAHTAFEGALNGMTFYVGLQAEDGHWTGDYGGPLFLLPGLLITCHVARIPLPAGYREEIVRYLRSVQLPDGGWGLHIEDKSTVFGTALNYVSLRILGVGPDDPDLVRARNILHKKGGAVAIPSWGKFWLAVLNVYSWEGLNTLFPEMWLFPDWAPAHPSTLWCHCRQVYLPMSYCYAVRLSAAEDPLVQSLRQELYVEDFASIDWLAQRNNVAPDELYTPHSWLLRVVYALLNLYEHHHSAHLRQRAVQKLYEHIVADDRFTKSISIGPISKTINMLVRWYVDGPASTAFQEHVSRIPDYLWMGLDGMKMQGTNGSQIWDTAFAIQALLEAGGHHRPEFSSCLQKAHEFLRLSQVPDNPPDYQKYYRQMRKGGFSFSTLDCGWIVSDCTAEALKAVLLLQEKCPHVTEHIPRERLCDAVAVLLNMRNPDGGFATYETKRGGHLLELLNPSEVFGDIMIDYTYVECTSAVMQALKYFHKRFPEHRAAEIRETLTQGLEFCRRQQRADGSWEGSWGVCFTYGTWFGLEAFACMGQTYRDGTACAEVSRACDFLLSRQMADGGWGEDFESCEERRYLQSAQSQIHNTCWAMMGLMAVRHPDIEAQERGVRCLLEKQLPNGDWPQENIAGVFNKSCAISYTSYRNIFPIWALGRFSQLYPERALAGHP
Procedure, shortened: (§2)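 Qualitative whole-cell screen: human HL-60 cells incubated with compound, then lysed and extracted; sterol pattern analysed by GC-MS. Enzyme target assigned from characteristic precursor accumulation: 2,3-oxidosqualene for OSC, 7-dehydrocholesterol for dehydrocholesterol reductase.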

[2] = Inhibition of Trypanosoma cruzi OSC expressed in recombinant Saccharomyces cerevisiae SMY8 using [14C]-(3S)-2,3-oxidosqualene as substrate
Procedure, shortened: (§3)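 Homogenates of yeast cultures (SMY8 expressing human or T. cruzi OSC; wild-type S. cerevisiae FL100) incubated with radiolabelled 2,3-oxidosqualene at increasing inhibitor concentrations; IC50 as mean of two separate experiments, each in duplicate.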

HL-60 = test: Inhibition of total cholesterol biosynthesis in human HL60 cells assessed as incorporation of 2-13C-acetate by GC-MS analysis; type: functional, cell-based
Procedure, shortened: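 HL-60 cells incubated with inhibitor in presence of 2-13C-acetate; newly made 13C-labelled cholesterol distinguished from unlabelled pre-existing cholesterol by GC-MS after extraction; IC50 for total cholesterol biosynthesis derived; triplicate experiments.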

[3] = Cytotoxicity against human HL60 cells after 24 hrs by MTT assay; type: cell-based; details: HL-60, 24 h
Procedure, shortened: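 MTT assay on human leukaemia HL-60 cells, following Mosmann; cisplatin as reference; triplicate experiments.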

Saccharomyces cerevisiae = test: Inhibition of ergosterol biosynthesis in Saccharomyces cerevisiae DSM 1333 at 0.2 to 0.5 times MIC after 48 hrs by GC-MS analysis; type: functional, organism-based; procedure, shortened: as §1
Lanosterol synthase = molecular target: T2, Lanosterol synthase (Homo sapiens, UniProt P48449); test: Inhibition of human OSC expressed in recombinant Saccharomyces cerevisiae SMY8 using [14C]-(3S)-2,3-oxidosqualene as substrate; procedure, shortened: as §3
T2 sequence (P48449 whole entry): T1 sequence (whole entry)

Yarrowia lipolytica = test: Inhibition of ergosterol biosynthesis in Yarrowia lipolytica DSM 1345 at 0.2 to 0.5 times MIC after 48 hrs by GC-MS analysis; type: functional, organism-based; procedure, shortened: as §1
[4] = Inhibition of Saccharomyces cerevisiae FL100 wild type OSC using [14C]-(3S)-2,3-oxidosqualene as substrate; procedure, shortened: as §3
[5] = Inhibition of Saccharomyces cerevisiae OSC expressed in recombinant Saccharomyces cerevisiae SMY8 using [14C]-(3S)-2,3-oxidosqualene as substrate
[6] = molecular target: T3, 7-dehydrocholesterol reductase (Homo sapiens) (UniProt Q9UBM7); test: Inhibition of 7-dehydrocholesterol reductase in human HL60 cells assessed as accumulation of 7-dehydrocholesterol by GC-MS method; type: cell-based; details: HL-60; procedure, shortened: as §2
T3 sequence (whole entry): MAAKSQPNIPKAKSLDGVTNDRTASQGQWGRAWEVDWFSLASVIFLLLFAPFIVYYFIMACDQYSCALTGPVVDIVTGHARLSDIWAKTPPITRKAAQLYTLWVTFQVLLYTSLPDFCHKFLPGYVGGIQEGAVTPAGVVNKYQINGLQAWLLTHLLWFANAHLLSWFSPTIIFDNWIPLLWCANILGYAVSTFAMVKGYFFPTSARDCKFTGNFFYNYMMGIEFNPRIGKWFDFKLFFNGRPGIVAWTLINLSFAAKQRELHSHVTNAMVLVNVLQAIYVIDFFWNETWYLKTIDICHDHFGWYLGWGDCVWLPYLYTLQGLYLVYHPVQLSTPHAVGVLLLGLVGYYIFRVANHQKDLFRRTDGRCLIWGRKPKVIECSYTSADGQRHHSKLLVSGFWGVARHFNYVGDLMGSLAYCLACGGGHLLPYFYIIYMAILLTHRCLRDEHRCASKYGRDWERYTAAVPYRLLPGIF

SMILES	inhibition (Nakaseomyces glabratus)	inhibition [1]	pIC50 [2]	pIC50 (HL-60)	pIC50 [3]	inhibition (Saccharomyces cerevisiae)	pIC50 (Lanosterol synthase)	inhibition (Yarrowia lipolytica)	pIC50 [4]	pIC50 [5]	inhibition [6]
CN1CCCC(c2ccc3c(c2)CCC3N(C)Cc2ccc(Cl)cc2)C1 (racemic)	inactive	Active	< 5.00	6.85	< 4.30	inactive	5.37	inactive	< 5.00	–	–
CN(CCCc1ccccc1)Cc1ccc(C2CCCN(C)C2)cc1 (racemic)	–	Active	–	–	< 4.30	–	–	–	–	–	–
CC(C)CCN(C)Cc1ccc(C2=CCCN(C)C2)cc1	–	–	–	–	< 4.30	–	–	–	–	–	–
CN1CCC=C(c2ccc(CN(C)CCCc3ccccc3)cc2)C1	inactive	Active	–	–	< 4.30	inactive	–	inactive	–	–	–
CC(C)CN(C)Cc1ccc(C2CCCN(C)C2)cc1 (racemic)	–	–	–	–	< 4.30	–	–	–	–	–	–
CN1CCC=C(c2ccc(CN(C)C/C=C/c3ccccc3)cc2)C1	inactive	Active	< 5.00	6.17	< 4.30	inactive	5.28	inactive	< 5.00	–	–
COc1ccc(CN(C)Cc2ccc(C3=CCCN(C)C3)cc2)cc1	–	–	–	–	< 4.30	–	–	–	–	–	–
CC(C)CCCN(C)Cc1ccc(C2CCCN(C)C2)cc1 (racemic)	–	–	–	–	< 4.30	–	–	–	–	–	–
C=CCN(C)CCCCCCOc1ccc(C(=O)c2ccc(Br)cc2)c(F)c1	–	Active	–	7.04	5.10	–	–	–	–	6.05	–
CC(C)CCN(C)Cc1ccc(C2CCCN(C)C2)cc1 (racemic)	–	–	–	–	< 4.30	–	–	–	–	–	–
CN(Cc1ccc(Cl)cc1)Cc1ccc(C2CCCN(C)C2)cc1 (configuration not stated)	–	Active	< 5.00	5.89	< 4.30	–	5.69	–	< 5.00	–	–
CN(C/C=C/c1ccccc1)Cc1ccc(-c2cccnc2)cc1	–	–	–	–	4.36	–	–	–	–	–	–
CN1CCC=C(c2ccc(CN(C)Cc3ccc4ccccc4c3)cc2)C1	inactive	Active	< 5.00	6.43	< 4.30	inactive	< 5.00	inactive	< 5.00	–	–
CN1CCC=C(c2ccc(CN(C)Cc3ccc([N+](=O)[O-])cc3)cc2)C1	inactive	Active	–	5.64	4.55	inactive	–	inactive	–	–	–
CN(Cc1ccc(Cl)cc1)Cc1ccc(-c2cccnc2)cc1	–	–	–	–	4.68	–	–	–	–	–	–
CN1CCC=C(c2ccc(CN(C)C/C=C/c3ccc([N+](=O)[O-])cc3)cc2)C1	inactive	Active	–	5.89	< 4.30	inactive	–	inactive	–	–	–
CN(Cc1ccc(C2CCCN(C)C2)cc1)Cc1ccc2ccccc2c1 (racemic)	–	Active	< 5.00	5.88	4.40	–	5.07	–	< 5.00	–	–
COC(=O)c1ccc(CN(C)Cc2ccc(C3=CCCN(C)C3)cc2)cc1	–	–	–	–	< 4.30	–	–	–	–	–	–
CN(C/C=C/c1ccccc1)Cc1ccc(C2CCCN(C)C2)cc1 (configuration not stated)	–	Active	< 5.00	5.96	< 4.30	–	5.69	–	< 5.00	–	–
CC(C)CCCN(C)Cc1ccc(C2=CCCN(C)C2)cc1	–	–	–	–	< 4.30	–	–	–	–	–	–
CN(Cc1ccc(Cl)cc1)Cc1cn(C2CCCN(C)C2)nn1 (racemic)	–	–	–	–	< 4.30	–	–	–	–	–	Active
CC(C)CN(C)Cc1ccc(C2=CCCN(C)C2)cc1	–	–	–	–	< 4.30	–	–	–	–	–	–
CN1CCC=C(c2ccc(CN(C)Cc3ccc(Cl)cc3)cc2)C1	inactive	Active	< 5.00	5.67	< 4.30	inactive	5.60	inactive	5.20	–	–
CN(C)Cc1ccc([C@H]2CC[C@H](N(C)C(=O)c3ccc(Cl)cc3)CC2)cc1	–	Active	–	6.51	< 4.30	–	–	–	–	–	–
CN1CCC(c2ccc(CN(C)Cc3ccc(Cl)cc3)cc2)CC1	inactive	Active	< 5.00	6.59	< 4.30	inactive	6.29	inactive	5.32	–	–
CN1CCC=C(c2ccc(CN(C)Cc3ccccc3)cc2)C1	–	–	–	–	< 4.30	–	–	–	–	–	–

— ChEMBL document CHEMBL3763134, “Arylpiperidines as a new class of oxidosqualene cyclase inhibitors” (Eur J Med Chem, 2016)
